Measurements of several laboratories.
Protocols differ between the studies behind these lines.
Target: Cytochrome P450 2C9 (CYP2C9, Homo sapiens, UniProt P11712)
Observed: enzyme activity
Action: inhibitor

Compound | test | system | conditions | quantity | result
NC(=O)C1CCCN1C(=O)Cc1ccc(N(CCCO)Cc2cnc3nc(N)nc(N)c3n2)cc1 (stereo not shown) | luciferase | – | 10 µM | inhibition | -3.91%
CC1(CO)C(O[C@@H]2O[C@H](C(=O)O)[C@@H](O)[C@H](O)[C@H]2O)CC[C@@]2(C)C1CC[C@]1(C)C2CC=C2[C@H]3CC(C)(C)[C@H](O)[C@@H](O)[C@]3(CO)[C@H](O)C[C@]21C (stereo partly shown) | mass spectrometry | human, liver microsomes | – | IC50 | > 90 µg/mL
O=C(NS(=O)(=O)c1ccc(Br)s1)c1ccc(Cl)cc1Cl | – | human, liver microsomes | – | Ki | 0.1 µM
O=C(N[C@H](Cc1c[nH]c2ccccc12)C(=O)Nc1ccncc1)c1ccc(-c2cc(F)ccc2F)cc1F | – | human, liver microsomes | 1 µM | inhibition | 92%
CC(=O)c1cccc(OCc2cc(C(=O)N(C)[C@@H](C)c3ccccn3)no2)c1 | – | human, liver microsomes | – | IC50 | 6.3 µM
C=CC(=O)Nc1cc(Nc2nccc(Nc3cc(Cl)c(F)cc3C(C)(C)O)n2)c(OC)cc1N1CC[C@@H](N(C)C)C1 | – | human, liver microsomes | 10 µM | inhibition | < 20%
COC(=O)C1CCN(C(=O)c2cccc(NCc3cnc4nc(N)nc(N)c4n3)c2)CC1 | luciferase | – | 10 µM | inhibition | -4.69%
O=C(Nc1c2c(cc3c1CCC3)CCC2)NS(=O)(=O)/C=C/c1nccs1 | – | human, liver microsomes | 2 µM, pH 7.4 | inhibition | 21.4%
C=C[C@H]1C[N@@]2CC[C@H]1C[C@@H]2[C@@H](O)c1ccnc2ccc(OC)cc12 | – | human, liver microsomes | 10 µM | inhibition | 15%
CCc1cc(/C(C)=N/OCc2ccc(C3CCCCC3)c(C(F)(F)F)c2)ccc1CN1CC(C(=O)O)C1 | – | human, liver microsomes | 200 µM, 20 min | inhibition | 43.2%
NC(=O)C1CCN(C(=O)Cc2ccc(N(CCCO)Cc3cnc4nc(N)nc(N)c4n3)cc2)CC1 | luciferase | – | 10 µM | inhibition | -7.8%
CC(=O)N1CCN(c2ccc(OCC3COC(Cn4ccnc4)(c4ccc(Cl)cc4Cl)O3)cc2)CC1 (stereo not shown) | – | human, liver microsomes | 1 µM | inhibition | 24%
Cc1cccc(F)c1N1CCC(N2Cc3cn(CC(C)(F)F)nc3N(Cc3ccccc3C(F)(F)F)C2=O)CC1 | – | human, liver microsomes | – | IC50 | > 10 µM
